Results published in ChEMBL document CHEMBL3112554, “Discovery of simplified N²-substituted pyrazolo[3,4-d]pyrimidine derivatives as novel adenosine receptor antagonists: efficient synthetic approaches, biological evaluations and molecular docking studies” (Bioorg Med Chem, 2014).

Key:
Adenosine receptor A2b = target: T1, Adenosine receptor A2b (Homo sapiens, UniProt P29275); test: Antagonist activity at human adenosine A2B receptor expressed in CHO cells assessed as inhibition of NECA-induced adenylyl cyclase activity after 20 mins in presence of [alpha-32P]ATP; type: functional, cell-based
T1 sequence (P29275 whole entry): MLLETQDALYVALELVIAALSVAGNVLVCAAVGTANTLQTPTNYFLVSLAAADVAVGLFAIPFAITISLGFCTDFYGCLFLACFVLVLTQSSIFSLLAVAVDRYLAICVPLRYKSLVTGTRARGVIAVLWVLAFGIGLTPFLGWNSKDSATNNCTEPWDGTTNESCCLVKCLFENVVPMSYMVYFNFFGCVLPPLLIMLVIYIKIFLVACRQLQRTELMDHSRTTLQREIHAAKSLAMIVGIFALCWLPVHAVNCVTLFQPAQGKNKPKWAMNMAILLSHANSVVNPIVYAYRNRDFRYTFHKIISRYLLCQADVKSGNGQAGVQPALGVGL
Method in brief: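 Membranes from CHO cells transfected with the human A2B receptor were incubated for 20 min with 100 nM NECA, 150,000 cpm [α-32P]ATP and test compound at several concentrations. The incubation mixture contained no EGTA and no NaCl. Ki was derived from concentration-dependent inhibition of NECA-stimulated adenylyl cyclase activity (n = 3–6).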

Adenosine receptor A3 = target: T2, Adenosine receptor A3 (Homo sapiens, UniProt P0DMS8); test: Displacement of [3H]-HEMADO from human adenosine A3 receptor expressed in CHO cells after 3 hrs by topcount scintillation counting analysis; type: cell-based
T2 sequence (P0DMS8 whole entry): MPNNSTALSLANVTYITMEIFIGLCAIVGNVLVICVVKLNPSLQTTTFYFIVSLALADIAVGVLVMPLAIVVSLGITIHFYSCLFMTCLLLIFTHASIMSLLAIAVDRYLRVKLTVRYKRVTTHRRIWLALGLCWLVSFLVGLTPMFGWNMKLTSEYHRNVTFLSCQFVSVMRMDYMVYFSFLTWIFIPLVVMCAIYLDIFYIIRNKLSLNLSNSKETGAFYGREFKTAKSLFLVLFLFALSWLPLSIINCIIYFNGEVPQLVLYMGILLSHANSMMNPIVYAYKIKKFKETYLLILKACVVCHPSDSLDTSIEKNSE
Method in brief: (§1)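 Radioligand binding to membranes from CHO cells expressing the human receptor, run for 3 h at room temperature. Radioligands were [3H]CCPA for hA1, [3H]NECA for hA2A and [3H]HEMADO for hA3. Nonspecific binding was defined with 1 mM theophylline (hA1) or 100 µM R-PIA (hA2A, hA3). Bound ligand was separated by GF/B filtration and counted. Ki came from nonlinear fitting of competition curves using Cheng-Prusoff, as geometric means of n = 3–6 with 95% CI.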

Adenosine receptor A1 = target: T3, Adenosine receptor A1 (Homo sapiens, UniProt P30542); test: Displacement of [3H]-CCPA from human adenosine A1 receptor expressed in CHO cells after 3 hrs by topcount scintillation counting analysis; type: cell-based; method in brief: as §1
T3 sequence (P30542 whole entry): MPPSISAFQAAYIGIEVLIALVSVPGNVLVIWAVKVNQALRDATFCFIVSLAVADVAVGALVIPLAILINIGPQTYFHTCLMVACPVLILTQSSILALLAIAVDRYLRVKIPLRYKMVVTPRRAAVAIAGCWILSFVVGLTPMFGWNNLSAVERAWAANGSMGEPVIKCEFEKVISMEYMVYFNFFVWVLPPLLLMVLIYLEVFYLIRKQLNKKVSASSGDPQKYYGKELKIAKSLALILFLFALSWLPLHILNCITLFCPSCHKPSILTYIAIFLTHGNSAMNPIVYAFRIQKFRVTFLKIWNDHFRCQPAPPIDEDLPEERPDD

Homo sapiens [1] = species on record: Homo sapiens; test: Selectivity ratio of Ki for human adenosine A2A receptor to Ki for human adenosine A3 receptor
Method in brief: (§2)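 Ratios of Ki values from displacement assays in CHO cells (3 h, room temperature). The hA1 Ki ([3H]CCPA) or the hA2A Ki ([3H]NECA) was divided by the hA3 Ki ([3H]HEMADO). Each Ki is a geometric mean of n = 3–6.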

[2] = target: Adenosine receptors; A1 & A3 (Homo sapiens) (UniProt P30542+P0DMS8); test: Selectivity ratio of Ki for human adenosine A1 receptor to Ki for human adenosine A3 receptor; method in brief: as §2
Adenosine receptor A2a = Adenosine receptor A2a (Homo sapiens, UniProt P29274); test: Displacement of [3H]-NECA from human adenosine A2A receptor expressed in CHO cells after 3 hrs by topcount scintillation counting analysis; type: cell-based; method in brief: as §1
Adenosine receptor A2a, sequence (P29274 whole entry): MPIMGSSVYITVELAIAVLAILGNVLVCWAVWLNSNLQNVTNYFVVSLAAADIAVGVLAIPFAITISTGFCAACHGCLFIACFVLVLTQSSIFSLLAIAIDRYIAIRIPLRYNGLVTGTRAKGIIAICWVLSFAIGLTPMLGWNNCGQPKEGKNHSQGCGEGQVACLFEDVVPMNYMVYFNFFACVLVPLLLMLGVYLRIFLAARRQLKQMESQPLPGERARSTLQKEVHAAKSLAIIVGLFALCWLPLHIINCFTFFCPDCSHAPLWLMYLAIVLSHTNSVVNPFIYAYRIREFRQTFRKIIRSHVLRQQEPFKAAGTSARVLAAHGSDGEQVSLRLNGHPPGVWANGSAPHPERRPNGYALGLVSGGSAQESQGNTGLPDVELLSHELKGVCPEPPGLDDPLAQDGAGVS

Homo sapiens [3] = species on record: Homo sapiens; test: Selectivity ratio of Ki for human adenosine A3 receptor to Ki for human adenosine A2A receptor
Homo sapiens [4] = species on record: Homo sapiens; test: Selectivity ratio of Ki for human adenosine A1 receptor to Ki for human adenosine A2A receptor

Row | Compound | Ki (Adenosine receptor A2b) | Ki (Adenosine receptor A3) | Ki (Adenosine receptor A1) | Ratio Ki (Homo sapiens [1]) | Ratio Ki [2] | Ki (Adenosine receptor A2a) | Ratio Ki (Homo sapiens [3]) | Ratio Ki (Homo sapiens [4])
1 | Cn1cc2c(Cl)nc(NC(=O)c3ccc(C(F)(F)F)cc3)nc2n1 | > 20 µM | 33.5 µM | > 100 µM | 0.7 | > 2.9 | 25.6 µM | – | –
2 | Cn1cc2c(Cl)nc(N(C(=O)c3ccccc3)C(=O)c3ccccc3)nc2n1 | > 20 µM | 7.1 µM | > 60 µM | 2.4 | > 8.4 | 17.5 µM | – | –
3 | Cn1cc2c(Cl)nc(NC(=O)c3ccc(F)cc3)nc2n1 | > 20 µM | 31.9 µM | > 100 µM | 0.6 | > 3.1 | 20.5 µM | – | –
4 | O=C(Cc1ccccc1)Nc1nc(Cl)c2cn(CCc3ccccc3)nc2n1 | > 20 µM | 11.4 µM | 6.5 µM | 0.7 | 0.5 | 8.6 µM | – | –
5 | CC(C)n1cc2c(Cl)nc(NC(=O)c3ccccc3)nc2n1 | > 20 µM | 12.8 µM | 19.6 µM | 0.3 | 1.5 | 4.6 µM | – | –
6 | CCOC(=O)c1nc(NC(=O)c2ccc(C(F)(F)F)cc2)nc2nn(CC(C)(C)C)cc12 | > 20 µM | 1.3 µM | > 100 µM | > 77 | > 77 | > 100 µM | – | –
7 | CC(C)n1cc2c(Cl)nc(NC(=O)c3ccc(C(F)(F)F)cc3)nc2n1 | > 20 µM | 10.3 µM | 13.8 µM | 0.2 | 1.3 | 2.7 µM | – | –
8 | CC(C)n1cc2c(Cl)nc(N(C(=O)c3ccccc3)C(=O)c3ccccc3)nc2n1 | > 20 µM | 6.7 µM | 7.9 µM | 0.1 | 1.1 | 0.8 µM | 8 | 9.9
9 | CC(C)(C)Cn1cc2c(Cl)nc(N(C(=O)c3ccccc3)C(=O)c3ccccc3)nc2n1 | > 20 µM | 6.5 µM | > 100 µM | > 15.3 | > 15.3 | > 100 µM | – | –
10 | Cn1cc2c(Cl)nc(N)nc2n1 | > 20 µM | > 100 µM | 29.7 µM | > 0.09 | – | 9.1 µM | – | –
11 | Cn1cc2c(Cl)nc(NC(=O)c3ccccc3)nc2n1 | > 20 µM | 23.6 µM | > 100 µM | 1 | > 4.2 | 24.2 µM | – | –
12 | Cc1ccc(C(=O)Nc2nc(Cl)c3cn(CCc4ccccc4)nc3n2)cc1 | > 20 µM | 1.5 µM | 10.8 µM | 6.6 | 7.2 | 9.9 µM | – | –
13 | CCOC(=O)c1nc(NC(=O)c2ccc(C)cc2)nc2nn(CC(C)(C)C)cc12 | > 20 µM | 0.9 µM | > 100 µM | > 111 | > 111 | > 100 µM | – | –
14 | O=C(Nc1nc(Cl)c2cn(CCc3ccccc3)nc2n1)c1ccc(F)cc1 | > 20 µM | > 100 µM | 2.7 µM | 0.02 | 0.02 | 2.06 µM | > 50 | –
15 | Cn1cc2c(Cl)nc(NC(=O)Cc3ccccc3)nc2n1 | > 20 µM | 6.6 µM | 16.3 µM | 4.5 | 2.4 | 29.9 µM | – | –

Second part, the compound after the results:

Row | Ki (Adenosine receptor A2b) | Ki (Adenosine receptor A3) | Ki (Adenosine receptor A1) | Ratio Ki (Homo sapiens [1]) | Ratio Ki [2] | Ki (Adenosine receptor A2a) | Ratio Ki (Homo sapiens [3]) | Ratio Ki (Homo sapiens [4]) | Compound
16 | > 20 µM | 6.6 µM | > 100 µM | > 15 | > 15 | > 100 µM | – | – | CC(C)(C)Cn1cc2c(Cl)nc(NC(=O)c3ccc(C(F)(F)F)cc3)nc2n1
17 | > 20 µM | 2.9 µM | > 100 µM | 2 | > 34.5 | 5.4 µM | – | – | O=C(c1ccccc1)N(C(=O)c1ccccc1)c1nc(Cl)c2cn(CCc3ccccc3)nc2n1
18 | > 20 µM | 2.8 µM | > 60 µM | 5.8 | > 21.4 | 16.4 µM | – | – | O=C(Nc1nc(Cl)c2cn(CCc3ccccc3)nc2n1)c1ccc(C(F)(F)F)cc1
19 | > 20 µM | 13.5 µM | > 100 µM | 0.8 | > 7.4 | 12 µM | – | – | Cc1ccc(C(=O)Nc2nc(Cl)c3cn(C)nc3n2)cc1
20 | > 20 µM | > 100 µM | 4.3 µM | > 0.03 | – | 3.7 µM | – | – | Nc1nc(Cl)c2cn(CCc3ccccc3)nc2n1
21 | > 20 µM | > 100 µM | 4.1 µM | 0.01 | – | 1.1 µM | 91 | – | Cc1ccc(C(=O)Nc2nc(Cl)c3cn(C(C)C)nc3n2)cc1
22 | > 10 µM | > 100 µM | 9 µM | 0.03 | – | 3.3 µM | – | – | CC(C)n1cc2c(Cl)nc(N)nc2n1
23 | > 20 µM | 10.9 µM | 31.9 µM | 2.1 | 2.9 | 23.6 µM | – | – | CC(C)(C)Cn1cc2c(Cl)nc(NC(=O)Cc3ccccc3)nc2n1
24 | > 20 µM | 8.6 µM | 3.8 µM | 0.3 | 0.4 | 3.1 µM | – | – | O=C(Nc1nc(Cl)c2cn(CCc3ccccc3)nc2n1)c1ccccc1
25 | > 20 µM | > 60 µM | 3.4 µM | > 0.02 | – | 1.6 µM | > 37 | – | CC(C)n1cc2c(Cl)nc(NC(=O)c3ccc(F)cc3)nc2n1
26 | > 10 µM | 5 µM | 11.1 µM | 0.4 | 2.2 | 2.1 µM | – | – | Cc1ccc(C(=O)Nc2nc(Cl)c3cn(CC(C)(C)C)nc3n2)cc1
27 | > 10 µM | > 60 µM | 12 µM | > 0.6 | – | 4.1 µM | – | – | CC(C)(C)Cn1cc2c(Cl)nc(N)nc2n1
28 | > 10 µM | 5.9 µM | 16.5 µM | 0.3 | 2.7 | 2.2 µM | – | – | CC(C)(C)Cn1cc2c(Cl)nc(NC(=O)c3ccc(F)cc3)nc2n1
29 | > 10 µM | 27.1 µM | 1.9 µM | 0.17 | 0.07 | 4.7 µM | – | – | CC(C)n1cc2c(Cl)nc(NC(=O)Cc3ccccc3)nc2n1
30 | ≥ 10 µM | 30.3 µM | 11 µM | 0.1 | 0.3 | 3.5 µM | – | – | CC(C)(C)Cn1cc2c(Cl)nc(NC(=O)c3ccccc3)nc2n1
